Results: ChEMBL document CHEMBL1154924, “Carbonic anhydrase activators: Activation of the beta-carbonic anhydrase from the pathogenic yeast Candida glabrata with amines and amino acids” (Bioorg Med Chem Lett, 2010)

Legend:
NCCc1c[nH]cn1 = conditions: Homo sapiens
[1] = target: T1, Carbonic anhydrase (Candida glabrata CBS 138) (UniProt Q6FTL6); experiment: Activation of Candida glabrata recombinant carbonic anhydrase by stopped flow CO2 hydration method; conditions: Nakaseomyces glabratus
T1 sequence (whole entry): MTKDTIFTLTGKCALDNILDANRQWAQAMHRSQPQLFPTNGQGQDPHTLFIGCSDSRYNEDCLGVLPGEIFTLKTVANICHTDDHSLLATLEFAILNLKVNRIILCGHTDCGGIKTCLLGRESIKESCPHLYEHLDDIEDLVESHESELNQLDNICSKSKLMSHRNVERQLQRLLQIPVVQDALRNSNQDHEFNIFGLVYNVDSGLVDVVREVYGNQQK
Outline: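 Recombinant yeast enzyme; stopped-flow CO2 hydration at 25 °C in 20 mM Tris (pH 8.3) and 20 mM NaClO4, with 0.2 mM phenol red read at 557 nm over 10 s. CO2 was 1.7–17 mM. Activators came from 10 mM aqueous stocks and were preincubated 15 min at room temperature with enzyme. Uncatalyzed rates were subtracted. KA was fitted from catalytic enhancement versus activator concentration; mean ± standard error of three assays.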

[2] = target: T2, Carbonic anhydrase (Methanobacterium thermoautotrophicum) (UniProt Q50565); experiment: Activation of archaea Methanobacterium thermoautotrophicum recombinant carbonic anhydrase by stopped flow CO2 hydration method; conditions: Methanothermobacter thermautotrophicus
T2 sequence (whole entry): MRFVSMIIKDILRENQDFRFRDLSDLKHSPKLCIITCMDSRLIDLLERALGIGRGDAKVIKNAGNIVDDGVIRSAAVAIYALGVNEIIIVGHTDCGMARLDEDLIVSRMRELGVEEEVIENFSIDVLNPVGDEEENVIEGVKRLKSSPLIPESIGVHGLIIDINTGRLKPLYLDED

[3] = target: T3, Carbonic anhydrase (Saccharomyces cerevisiae S288c) (UniProt P53615); experiment: Activation of Saccharomyces cerevisiae recombinant Nce103p by stopped flow CO2 hydration method
T3 sequence (whole entry): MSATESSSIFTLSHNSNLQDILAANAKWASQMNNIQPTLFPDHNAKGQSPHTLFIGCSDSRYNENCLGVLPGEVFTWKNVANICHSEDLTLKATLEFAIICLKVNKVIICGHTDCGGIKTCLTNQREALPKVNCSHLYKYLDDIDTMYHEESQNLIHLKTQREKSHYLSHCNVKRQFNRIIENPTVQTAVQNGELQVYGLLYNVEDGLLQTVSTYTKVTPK

[4] = target: Carbonic anhydrase 2 (Homo sapiens) (UniProt P00918); experiment: Activation of human recombinant carbonic anhydrase isoenzyme 2 by stopped flow CO2 hydration method

Compound | Km (NCCc1c[nH]cn1) [mM] | Ka [1] [µM] | Ka [2] [µM] | Ka [3] [µM] | Ka [4] [µM]
Carbonic anhydrase 2 (Homo sapiens) (from UniProt P00918) | 9.3 |  |  |  | 
NCCc1ccc(O)c(O)c1 |  | 27.6 | 51 |  | 
N[C@@H](Cc1c[nH]c2ccccc12)C(=O)O |  | 22.8 | 16.9 |  | 
Nc1ccc(C[C@H](N)C(=O)O)cc1 |  | 31.6 | 89 |  | 
N[C@H](Cc1ccc(O)cc1)C(=O)O |  | 7.1 | 19.2 | 84 | 0.058
N[C@H](Cc1ccc(O)c(O)c1)C(=O)O |  | 15.1 | 15.6 |  | 
N[C@@H](Cc1c[nH]cn1)C(=O)O |  | 37 | 69 |  | 
N[C@H](Cc1c[nH]c2ccccc12)C(=O)O |  | 12.1 | 41 |  | 
N[C@H](Cc1c[nH]cn1)C(=O)O |  | 21.2 | 57 |  | 
NCCN1CCNCC1 |  | 14.9 | 13.8 |  | 
N[C@@H](Cc1ccc(O)cc1)C(=O)O |  | 9.5 | 10.5 |  | 
NCCc1ccccn1 |  | 16.3 | 40 |  | 
NCc1ccccn1 |  | 15 | 18.7 |  | 
NCCc1c[nH]cn1 |  | 27.4 | 76 |  | 
NCCN1CCOCC1 |  | 10.1 | 18.5 |  | 
NCCc1c[nH]c2ccc(O)cc12 |  | 16.7 | 62 |  | 
N[C@@H](Cc1ccc(O)c(O)c1)C(=O)O |  | 23.3 | 11.4 |  | 
CNC[C@@H](O)c1ccc(O)c(O)c1 |  | 10.8 | 11.5 |  | 
